Source: PubChem (several laboratories)
Mdm2-MdmX inh = human Mdm2/MdmX binding inhibition | AID 485346 | SaOS-2 split-luciferase Mdm2/MdmX complementation, luminescence | actives 3% (n = 330,000) | inhibition, % at 8 µM;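 active means inhibition of at least 50% at 8 µM in the primary screen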
Target sequence (O15151 whole entry, looked up): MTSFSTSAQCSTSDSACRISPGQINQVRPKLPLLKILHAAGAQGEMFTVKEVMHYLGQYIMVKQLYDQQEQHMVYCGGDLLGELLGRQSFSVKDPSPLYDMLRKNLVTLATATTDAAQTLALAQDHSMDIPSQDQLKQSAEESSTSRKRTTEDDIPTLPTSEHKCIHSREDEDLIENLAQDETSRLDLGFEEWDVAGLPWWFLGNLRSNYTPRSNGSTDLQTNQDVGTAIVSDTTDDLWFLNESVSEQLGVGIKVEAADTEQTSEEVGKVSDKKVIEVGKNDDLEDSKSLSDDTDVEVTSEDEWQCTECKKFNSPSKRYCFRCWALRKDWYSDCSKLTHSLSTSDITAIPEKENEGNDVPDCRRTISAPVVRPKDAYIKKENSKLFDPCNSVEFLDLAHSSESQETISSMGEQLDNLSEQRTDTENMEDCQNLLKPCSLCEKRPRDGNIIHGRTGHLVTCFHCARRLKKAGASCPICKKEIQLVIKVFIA
Target sequence (Q00987 whole entry, looked up): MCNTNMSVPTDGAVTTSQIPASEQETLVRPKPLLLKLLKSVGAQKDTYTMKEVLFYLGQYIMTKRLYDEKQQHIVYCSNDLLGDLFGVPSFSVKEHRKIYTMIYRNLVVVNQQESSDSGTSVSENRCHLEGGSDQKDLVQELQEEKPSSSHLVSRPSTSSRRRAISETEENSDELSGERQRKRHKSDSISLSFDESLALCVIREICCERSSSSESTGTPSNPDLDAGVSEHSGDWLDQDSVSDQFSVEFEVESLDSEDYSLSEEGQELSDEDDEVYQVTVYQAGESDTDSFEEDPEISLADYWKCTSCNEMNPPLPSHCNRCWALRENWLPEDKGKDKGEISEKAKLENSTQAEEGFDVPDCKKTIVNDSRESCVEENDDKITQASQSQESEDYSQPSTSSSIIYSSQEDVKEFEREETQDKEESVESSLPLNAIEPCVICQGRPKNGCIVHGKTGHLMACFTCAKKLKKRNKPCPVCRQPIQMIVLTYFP
Jurkat NFkB inh = inhibitors of the PMA/ionomycin-induced NF-kB reporter in Jurkat cells; PMA/ionomycin-induced NF-kB luciferase reporter, luminescence; inhibition, % at 4 µM; actives 0.53% (n = 330,000); in the data active means inhibition above about 50%
697 NFkB inh = inhibitors of the PMA/ionomycin-induced NF-kB reporter in 697 B cells; inhibition, % at 4 µM; 697 B-cell NF-kB luciferase reporter, 16 h; actives 0.33% (n = 330,000); in the data active means inhibition above about 35%
IMP-1 inh = blocks Pseudomonas aeruginosa IMP-1 metallo-beta-lactamase; purified IMP-1, nitrocefin hydrolysis, epi-absorbance fluorescence; inhibition, % at 5.6 µM; actives 0.45% (n = 290,000); AID 1556;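 active means inhibition above the mean plus 3 SD of all compounds in the same screening run, cut at about 4.5% in these data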;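 further: 0% = IMP-1 with DMSO and 100% = DMSO wells lacking enzyme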
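System – purified recombinant IMP-1 beta-lactamase · Input – IMP-1 dispensed at 0.2 nM · Timing – 15 min preincubation plus 25 min reaction at 25 °C · Signal – Epi-absorbance fluorescence, 480 nm excitation, 530 nm emission · Measure – percent IMP-1 inhibition derived from blank-referenced optical density · Controls – Enzyme-plus-DMSO low control, enzyme-free DMSO high control · Replication – singlicate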
aSyn 5UTR inh = 5' untranslated region of α-synuclein, MLPCN primary screen | actives 0.82% (n = 300,000) | inhibition, % (tested at 7.5 µM) | alpha-synuclein 5'UTR reporter, inhibitor activity | AID 1813; in the data active means inhibition above about 60%;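 further: H4 neuroglioblastoma cells stably carrying SNCA 5'UTR luciferase fusion; 0% = DMSO wells and 100% = positive control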
VIM-2 inhibitor = inhibitors of Pseudomonas aeruginosa VIM-2 metallo-beta-lactamase | inhibition, % at 5.6 µM | actives 0.89% (n = 290,000) | purified VIM-2, nitrocefin hydrolysis, epi-absorbance fluorescence;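 active means inhibition above the mean of all tested compounds plus 3 SD, cutoff set per screening run, cut at about 7.5% in these data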;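 further: red hydrolysis product quenches plate fluorescence so inhibitors raise well fluorescence; 0% = enzyme with DMSO and 100% = DMSO without enzyme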
Mdm2-MdmX conf = human Mdm2/MdmX binding inhibition, confirmed; shares compounds with Mdm2-MdmX inh; luminescent assay; inhibition, % at 8 µM; actives 55% (n = 10,000); AID 489028; in the data active means inhibition above about 40%
Full FLuc ctr = counter-screen for Mdm2/MdmX inhibitors: full-length luciferase; shares compounds with Mdm2-MdmX inh; SaOS-2 full-length luciferase counterscreen, luminescence; inhibition, % at 8 µM; actives 77% (n = 6,200);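 active means mean inhibition at 8 µM reaching about 37%, which flags the compound as non-specific, limit read from the data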;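 further: p53-null SaOS-2 cells with luciferase driven by a doxycycline-inducible promoter; compound on cells about two nights before reading with doxycycline added after day one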
* marks the source's active call; other numbers are inactive results; . = no result given. Sampled rows, rich in hits. Any-hit rate of the full collection: about 4.7%.

SMILES	Mdm2-MdmX inh	Jurkat NFkB inh	697 NFkB inh	IMP-1 inh	aSyn 5UTR inh	VIM-2 inhibitor	Mdm2-MdmX conf	others
Nc1nonc1-n1nnc(C(=O)N/N=C/c2cc(Br)ccc2O)c1CNc1ccccc1	69*	5	-26	-2	70*	-10	66*	Full FLuc ctr=30
NS(=O)(=O)c1ccc(N2N=C(c3ccccc3)CC2c2ccccc2Br)cc1 (configuration not stated)	52*	.	4	.	.	.	17
O=C(Nc1ccc(N2CCOCC2)cc1)Nc1ccc2nc(-c3ccco3)c(-c3ccco3)nc2c1	61*	-16	6	-2	112*	-3	41*	Full FLuc ctr=61*
Cc1ccc([N+](=O)[O-])cc1NC(=S)NC(=O)c1cccs1	62*	4	4	-3	-58	-3	18
Cc1cccc(N2CCN(C(c3ccncc3)c3nnnn3C(C)(C)C)CC2)c1C (configuration not stated)	22	-2	10	-2	11	-3	.
O=C1/C(=C/c2ccc(O)c([N+](=O)[O-])c2)SC(=S)N1Cc1ccccc1	62*	0	-4	-2	3	-1	45*	Full FLuc ctr=71*
COc1ccc(Cn2c3ccc(OC)cc3c3nc4ccccc4nc32)cc1	51*	16	-7	0	20	0	24
O=C(NC(=S)Nc1cccnc1)c1cccs1	7	-17	0	-1	10	0	.
CCOC(=O)c1ccc(OCCOc2ccccc2C)cc1	8	-7	-11	-3	-5	-3	.
COc1cccc(OC)c1C(=O)O/N=C(\N)c1ccncc1	6	11	2	-2	5	-1	.
COCCn1c(SCC(=O)Nc2cc(C(C)(C)C)nn2-c2ccccc2)nc2ccccc2c1=O	5	-3	2	-1	27	-3	.
O=C(CCN1C(=O)/C(=C/c2ccc3c(c2)OCO3)SC1=S)Nc1ccc(C(=O)O)cc1	-11	2	-2	-1	-7	0	.
COc1ccc(C)cc1Nc1nc(N)c2cc(OC)c(OC)cc2n1	51*	12	20	-1	-37	0	15
O=C(NNC(=O)c1cc2cc3ccccc3nc2s1)c1ccc(F)cc1	22	-8	22	2	-1	0	.
CC(C)Sc1nc2sc(-c3ccccc3)cc2c(=O)n1N	11	-17	-7	-3	.	1	.
COc1cc(-c2ccc(Nc3ccccc3C(=O)O)c(OC)c2)ccc1Nc1ccccc1C(=O)O	81*	-4	-247	-3	.	0	32
COc1cccc(CNC(=O)CN2C(=O)CSc3ccc(S(=O)(=O)N4CCOCC4)cc32)c1	21	-2	-8	-2	-11	-3	.
N#C/C(=C(/O)c1ccc(Br)s1)c1nc2ccccc2[nH]1	31	15	-106	0	-53	0	.
O=C(Oc1ccc2c(c1)OCO2)c1cc2c(s1)CCC2	97*	37	-19	-2	-17	-3	78*	Full FLuc ctr=21
Cc1n[nH]c(=S)n1/N=C/c1ccccc1OCc1ccc(Cl)cc1Cl	53*	9	-8	-3	17	-1	11
CC(C)C[C@@H](C(=O)NC1CCN(Cc2ccccc2)CC1)N1C(=O)N2CCc3c([nH]c4ccccc34)[C@@]2(C)C1=O	60*	14	-1	-4	-43	-3	46*	Full FLuc ctr=58*
COc1ccc(CNC(=O)COC(=O)c2cccs2)cc1	10	14	6	-2	-13	0	.
CCCN(C(=O)CCNC(=O)c1ccc(Cl)cc1)c1c(N)n(Cc2ccccc2)c(=O)[nH]c1=O	-2	-10	8	.	.	.	.
CCCCn1c(CCC)nc([N+](=O)[O-])c1Sc1ccc(Cl)cn1	63*	14	18	-4	-29	-2	18
Cc1ccccc1OCCc1c(C)[nH]c(=S)[nH]c1=O	55*	40	4	-3	34	0	62*	Full FLuc ctr=56*
SMILES	Mdm2-MdmX inh	Jurkat NFkB inh	697 NFkB inh	IMP-1 inh	aSyn 5UTR inh	VIM-2 inhibitor	Mdm2-MdmX conf	others
COc1ccc(CCNC(=O)CN(c2ccc(OC)c(OC)c2)S(=O)(=O)c2ccc(C)cc2)cc1	15	7	-12	-2	-5	-1	.
Cc1cc2c(cc1C)-c1nnc(-c3ccc4ccccc4n3)n1C(C)(C)C2	70*	-2	5	-2	2	-1	-1
O=C(Cc1c(F)cccc1Cl)N1CCCC1	14	-4	17	0	15	0	.
CCc1ccc(NC(=O)CCC(=O)Nc2nnc(C(F)(F)F)s2)cc1	17	-18	-17	0	-73	-7	.
N/C(Cc1ccccc1)=N\OC(=O)c1cccc2ccccc12	98*	-9	-18	-2	-24	-6	67*	Full FLuc ctr=57*
N#Cc1ccsc1NC(=O)c1ccc(Cl)c([N+](=O)[O-])c1	61*	-33	-81	0	-116	1	56*	Full FLuc ctr=112*
COCCC(=O)N1CCC(Oc2ccc(C(=O)NCc3cccc(C)n3)cc2)CC1	25	-8	-10	0	-4	0	.
O=C(O)CN1C(=O)C(=O)N(Cc2ccccc2F)C1=O	2	-9	-1	-1	7	-1	.
Cc1cc(Br)ccc1SCC(=O)OC/C(O)=C(\C#N)c1nc2ccccc2[nH]1	83*	39	-2	-2	5	-4	-2
CN(Cc1ccccc1)C(=O)c1[nH]cnc1C(=O)NCC(=O)OCc1ccccc1	5	-3	1	-2	9	-3	.
Cc1c(Cl)cccc1NC(=O)CCC(=O)N/N=C/c1ccc[nH]1	55*	-1	12	-2	11	-4	41*	Full FLuc ctr=42*
CCc1cccc2c1NC(=O)C21OCCO1	-1	-10	-8	-1	18	-1	.
COCc1cc(=O)[nH]c(Nc2nc3ccc(C)cc3o2)n1	78*	-6	-243	-15	16	-1	8
C/C(=N\NC(=O)c1cc(-c2cccnc2)nc2ccccc12)c1ccc(O)cc1O	66*	39	-26	-4	105*	-2	80*	Full FLuc ctr=23
Cc1occc1C(=O)N/N=C/c1c(O)ccc2ccccc12	84*	44	-53	0	54	-2	83*	Full FLuc ctr=21
COc1cc(OC)c2c(-c3cccc(-c4ccc(CO)cc4)c3)cc(=O)oc2c1	74*	.	-142	.	.	.	63*	Full FLuc ctr=62*
CSc1cccc(NC(=O)C2CCCN(c3ncnc4c3nc3n4CCCCC3)C2)c1 (configuration not stated)	57*	3	-7	-5	7	-1	-23
